Results reported in ChEMBL document CHEMBL1240365, “Effects of ceftobiprole and oxacillin on mecA expression in methicillin-resistant Staphylococcus aureus clinical isolates” (2010).
≈ marks a conversion by molar mass, not a printed value.

Experiments:
Assay type in all cases: functional
Staphylococcus aureus [1] = assay: Antibacterial activity against beta-lactamase positive SCCmec type 3 methicillin-resistant Staphylococcus aureus isolate 14567 by broth microdilution method
Outline: (§1)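 MIC by broth microdilution in cation-adjusted Mueller-Hinton broth per CLSI recommendations. The isolates were mecA-positive MRSA, SCCmec-typed mainly by multiplex PCR. Every isolate was beta-lactamase positive by whole-cell nitrocefin hydrolysis.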

Staphylococcus aureus [2] = assay: Antibacterial activity against beta-lactamase positive SCCmec type 3 methicillin-resistant Staphylococcus aureus isolate 12662 by broth microdilution method; outline: as §1
Staphylococcus aureus [3] = assay: Antibacterial activity against beta-lactamase positive SCCmec type 2 methicillin-resistant Staphylococcus aureus isolate 17357 by broth microdilution method; outline: as §1
Staphylococcus aureus [4] = assay: Antibacterial activity against beta-lactamase positive SCCmec type 1 methicillin-resistant Staphylococcus aureus isolate 11631 by broth microdilution method; outline: as §1
Staphylococcus aureus [5] = assay: Antibacterial activity against beta-lactamase positive SCCmec type 2 methicillin-resistant Staphylococcus aureus isolate 17256 by broth microdilution method; outline: as §1
Staphylococcus aureus [6] = assay: Induction of mecA gene expression in beta-lactamase positive SCCmec type 4a methicillin-resistant Staphylococcus aureus isolate 14145 at MIC after 1 hr by multiplex PCR method
Staphylococcus aureus [7] = assay: Induction of mecA gene expression in beta-lactamase positive SCCmec type 2 methicillin-resistant Staphylococcus aureus isolate 17256 at MIC after 1 hr by multiplex PCR method
Staphylococcus aureus [8] = assay: Induction of mecA gene expression in beta-lactamase positive SCCmec type 4a methicillin-resistant Staphylococcus aureus isolate 12639 at MIC after 1 hr by multiplex PCR method
Staphylococcus aureus [9] = assay: Induction of mecA gene expression in beta-lactamase positive SCCmec type 4a methicillin-resistant Staphylococcus aureus isolate 11617 at MIC after 1 hr by multiplex PCR method
Staphylococcus aureus [10] = assay: Induction of mecA gene expression in beta-lactamase positive SCCmec type 2 methicillin-resistant Staphylococcus aureus isolate 17357 at MIC after 1 hr by multiplex PCR method
Staphylococcus aureus [11] = assay: Induction of mecA gene expression in beta-lactamase positive SCCmec type 2 methicillin-resistant Staphylococcus aureus isolate 11218 at MIC after 1 hr by multiplex PCR method
Staphylococcus aureus [12] = assay: Antibacterial activity against beta-lactamase positive SCCmec type 2 methicillin-resistant Staphylococcus aureus isolate 11218 by broth microdilution method; outline: as §1
Staphylococcus aureus [13] = assay: Antibacterial activity against beta-lactamase positive SCCmec type nontypeable methicillin-resistant Staphylococcus aureus isolate 17329 by broth microdilution method; outline: as §1
Staphylococcus aureus [14] = assay: Antibacterial activity against beta-lactamase positive SCCmec type 3 methicillin-resistant Staphylococcus aureus isolate 12597 by broth microdilution method; outline: as §1
Staphylococcus aureus [15] = assay: Antibacterial activity against beta-lactamase positive SCCmec type 2 methicillin-resistant Staphylococcus aureus isolate 11521 by broth microdilution method; outline: as §1
Staphylococcus aureus [16] = assay: Antibacterial activity against beta-lactamase positive SCCmec type 1 methicillin-resistant Staphylococcus aureus isolate 12192 by broth microdilution method; outline: as §1
Staphylococcus aureus [17] = assay: Induction of mecA gene expression in beta-lactamase positive SCCmec type 2 methicillin-resistant Staphylococcus aureus isolate 11521 at MIC after 1 hr by multiplex PCR method
Staphylococcus aureus [18] = assay: Induction of mecA gene expression in beta-lactamase positive SCCmec type 1 methicillin-resistant Staphylococcus aureus isolate 12575 at MIC after 1 hr by multiplex PCR method
Staphylococcus aureus [19] = assay: Induction of mecA gene expression in beta-lactamase positive SCCmec type 3 methicillin-resistant Staphylococcus aureus isolate 12662 at MIC after 1 hr by multiplex PCR method
Staphylococcus aureus [20] = assay: Induction of mecA gene expression in beta-lactamase positive SCCmec type 2 methicillin-resistant Staphylococcus aureus isolate 15855 at MIC after 1 hr by multiplex PCR method
Staphylococcus aureus [21] = assay: Antibacterial activity against beta-lactamase positive SCCmec type 1 methicillin-resistant Staphylococcus aureus isolate 12575 by broth microdilution method; outline: as §1
Staphylococcus aureus [22] = assay: Induction of mecA gene expression in beta-lactamase positive SCCmec type 4a methicillin-resistant Staphylococcus aureus isolate 14154 at MIC after 1 hr by multiplex PCR method
Staphylococcus aureus [23] = assay: Induction of mecA gene expression in beta-lactamase positive SCCmec type 1 methicillin-resistant Staphylococcus aureus isolate 11631 at MIC after 1 hr by multiplex PCR method
Staphylococcus aureus [24] = assay: Antibacterial activity against beta-lactamase positive SCCmec type 4a methicillin-resistant Staphylococcus aureus isolate 14145 by broth microdilution method; outline: as §1
Staphylococcus aureus [25] = assay: Antibacterial activity against beta-lactamase positive SCCmec type 3 methicillin-resistant Staphylococcus aureus isolate 12617 by broth microdilution method; outline: as §1
Staphylococcus aureus [26] = assay: Antibacterial activity against beta-lactamase positive SCCmec type 4a methicillin-resistant Staphylococcus aureus isolate 12639 by broth microdilution method; outline: as §1
Staphylococcus aureus [27] = assay: Induction of mecA gene expression in beta-lactamase positive SCCmec type 1 methicillin-resistant Staphylococcus aureus isolate 12192 at MIC after 1 hr by multiplex PCR method
Staphylococcus aureus [28] = assay: Antibacterial activity against beta-lactamase positive SCCmec type 5 methicillin-resistant Staphylococcus aureus isolate 12868 by broth microdilution method; outline: as §1
Staphylococcus aureus [29] = assay: Induction of mecA gene expression in beta-lactamase positive SCCmec type 3 methicillin-resistant Staphylococcus aureus isolate 12597 at MIC after 1 hr by multiplex PCR method
Staphylococcus aureus [30] = assay: Induction of mecA gene expression in beta-lactamase positive SCCmec type 3 methicillin-resistant Staphylococcus aureus isolate 14567 at MIC after 1 hr by multiplex PCR method
Staphylococcus aureus [31] = assay: Induction of mecA gene expression in beta-lactamase positive SCCmec type nontypeable methicillin-resistant Staphylococcus aureus isolate 17329 at MIC after 1 hr by multiplex PCR method
Staphylococcus aureus [32] = assay: Induction of mecA gene expression in beta-lactamase positive SCCmec type 3 methicillin-resistant Staphylococcus aureus isolate 12617 at MIC after 1 hr by multiplex PCR method
Staphylococcus aureus [33] = assay: Antibacterial activity against beta-lactamase positive SCCmec type 2 methicillin-resistant Staphylococcus aureus isolate 15855 by broth microdilution method; outline: as §1
Staphylococcus aureus [34] = assay: Induction of mecA gene expression in beta-lactamase positive SCCmec type 5 methicillin-resistant Staphylococcus aureus isolate 12868 at MIC after 1 hr by multiplex PCR method
Staphylococcus aureus [35] = assay: Antibacterial activity against beta-lactamase positive SCCmec type 4a methicillin-resistant Staphylococcus aureus isolate 11617 by broth microdilution method; outline: as §1
Staphylococcus aureus [36] = assay: Antibacterial activity against beta-lactamase positive SCCmec type 4a methicillin-resistant Staphylococcus aureus isolate 14154 by broth microdilution method; outline: as §1

Row | SMILES | MIC (Staphylococcus aureus [1]) | MIC (Staphylococcus aureus [2]) | MIC (Staphylococcus aureus [3]) | MIC (Staphylococcus aureus [4]) | MIC (Staphylococcus aureus [5]) | fold change (FC) (Staphylococcus aureus [6]) | fold change (FC) (Staphylococcus aureus [7]) | fold change (FC) (Staphylococcus aureus [8]) | fold change (FC) (Staphylococcus aureus [9]) | fold change (FC) (Staphylococcus aureus [10]) | fold change (FC) (Staphylococcus aureus [11]) | MIC (Staphylococcus aureus [12]) | MIC (Staphylococcus aureus [13]) | MIC (Staphylococcus aureus [14]) | MIC (Staphylococcus aureus [15]) | MIC (Staphylococcus aureus [16]) | fold change (FC) (Staphylococcus aureus [17]) | fold change (FC) (Staphylococcus aureus [18]) | fold change (FC) (Staphylococcus aureus [19]) | fold change (FC) (Staphylococcus aureus [20]) | also measured
1 | Nc1nc(/C(=N/O)C(=O)N[C@@H]2C(=O)N3C(C(=O)O)=C(/C=C4\CCN([C@@H]5CCNC5)C4=O)CS[C@H]23)ns1 [CEFTOBIPROLE] | 2 µg/mL (≈ 3.74 µM) | 0.5 µg/mL (≈ 0.935 µM) | 4 µg/mL (≈ 7.48 µM) | 2 µg/mL (≈ 3.74 µM) | 4 µg/mL (≈ 7.48 µM) | 14 | 3 | 5 | 30 | 3 | 3 | 0.5 µg/mL (≈ 0.935 µM) | 4 µg/mL (≈ 7.48 µM) | 2 µg/mL (≈ 3.74 µM) | 0.5 µg/mL (≈ 0.935 µM) | 2 µg/mL (≈ 3.74 µM) | 49 | 52 | 22 | 57 | MIC (Staphylococcus aureus [21]): 2 µg/mL (≈ 3.74 µM); fold change (FC) (Staphylococcus aureus [22]): 20; fold change (FC) (Staphylococcus aureus [23]): 65; MIC (Staphylococcus aureus [24]): 1 µg/mL (≈ 1.87 µM); MIC (Staphylococcus aureus [25]): 2 µg/mL (≈ 3.74 µM); MIC (Staphylococcus aureus [26]): 0.5 µg/mL (≈ 0.935 µM); fold change (FC) (Staphylococcus aureus [27]): 53; MIC (Staphylococcus aureus [28]): 0.5 µg/mL (≈ 0.935 µM); fold change (FC) (Staphylococcus aureus [29]): 24; fold change (FC) (Staphylococcus aureus [30]): 27; fold change (FC) (Staphylococcus aureus [31]): 4; fold change (FC) (Staphylococcus aureus [32]): 38; MIC (Staphylococcus aureus [33]): 1 µg/mL (≈ 1.87 µM); fold change (FC) (Staphylococcus aureus [34]): 20; MIC (Staphylococcus aureus [35]): 0.5 µg/mL (≈ 0.935 µM); MIC (Staphylococcus aureus [36]): 1 µg/mL (≈ 1.87 µM)
2 | Cc1onc(-c2ccccc2)c1C(=O)N[C@@H]1C(=O)N2[C@@H]1SC(C)(C)[C@@H]2C(=O)O [OXACILLIN] | 256 µg/mL (≈ 638 µM) | 256 µg/mL (≈ 638 µM) | > 256 µg/mL | > 256 µg/mL | 256 µg/mL (≈ 638 µM) | 5 | 4 | 2 | 5 | 15 | 3 | 32 µg/mL (≈ 79.7 µM) | 256 µg/mL (≈ 638 µM) | > 256 µg/mL | 256 µg/mL (≈ 638 µM) | > 256 µg/mL | 13 | 69 | 18 | 25 | MIC (Staphylococcus aureus [21]): > 256 µg/mL; fold change (FC) (Staphylococcus aureus [22]): 6; fold change (FC) (Staphylococcus aureus [23]): 66; MIC (Staphylococcus aureus [24]): 16 µg/mL (≈ 39.9 µM); MIC (Staphylococcus aureus [25]): > 256 µg/mL; MIC (Staphylococcus aureus [26]): 64 µg/mL (≈ 159 µM); fold change (FC) (Staphylococcus aureus [27]): 41; MIC (Staphylococcus aureus [28]): 4 µg/mL (≈ 9.96 µM); fold change (FC) (Staphylococcus aureus [29]): 31; fold change (FC) (Staphylococcus aureus [30]): 27; fold change (FC) (Staphylococcus aureus [31]): 50; fold change (FC) (Staphylococcus aureus [32]): 50; MIC (Staphylococcus aureus [33]): 256 µg/mL (≈ 638 µM); fold change (FC) (Staphylococcus aureus [34]): 2; MIC (Staphylococcus aureus [35]): 8 µg/mL (≈ 19.9 µM); MIC (Staphylococcus aureus [36]): 16 µg/mL (≈ 39.9 µM)
